These results are taken from PubChem BioAssay.

Experiment [1] in a line: OD615 S. cerevisiae growth inhibition, permissive medium, pilot counter-assay, permissive growth control for S. cerevisiae lifespan shortening project (AID 705;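 active = growth inhibition above 25% in both replicates, a cutoff set 3 SD above the mean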). The following applies: OD615, 24 h, at 10 µM, active compounds read high. The method, boiled down:
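Material: engineered DeaD yeast; compound dosing: one dose 10 µM, DMSO 0.25% final; measure: yeast growth inhibition indicated by reduced 24 h OD615; detection: OD615 turbidity read; incubation: cells pre-grown 4 h, then 24 h compound exposure, 30 °C humidified; medium: permissive synthetic complete medium with raffinose and galactose carbon sources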

Experiment [2] is described as follows: Restrictive medium S. cerevisiae growth inhibition, OD615, pilot screen of yeast lifespan reduction project, restrictive growth control (AID 706;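 active = growth inhibition above a set limit, 3 SD over mean compound inhibition, in both replicates, cut at about 43% in these data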;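 also: modified DeaD lifespan yeast strain shifted to restrictive glucose medium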). The settings on record: OD615, 48 h, at 10 µM, active compounds read high. The method, boiled down:
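material = engineered S. cerevisiae DeaD strain | medium = glucose-based CSMM-D restrictive medium | times = 4 h pre-incubation, 48 h exposure at 30 °C | technique = OD615 absorbance reading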

Experiment [3] is described as follows: viability gain of MRP-1-high H69AR cells under doxorubicin, pilot screen, MRP-1 activator project, CellTiter-Glo, duplicate (AID 807).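 Also: compound pretreatment 18-22 h then 72 h combined with doxorubicin; 0% = doxorubicin alone and 100% = vehicle without doxorubicin.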 The settings on record: H69AR viability with doxorubicin, CellTiter-Glo luminescence; at 10 µM; active compounds read high. A general note: Cellular ATP, detected with luciferase, serves as a proxy for viable cell number.
The nature of experiment [4]: growth suppression of beta-catenin knockout HCT116, pilot screen, human colon tumor cells (AID 823;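 active = cell viability at or below a set limit in both duplicate runs, the limit being the all-compound median minus 4 SD, cut at about 23% in these data, passing the limit was not always enough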;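 also: 0% = wells killed by 20 µM Hyamine and 100% = untreated DMSO cell wells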). The settings on record: CellTiter-Glo, 60 h, at 10 µM, active compounds read low.
Experiment [5] can be described thus: growth suppression of PTEN-deleted HCT116, pilot screen, cell-based, HCT116 clonal line, CellTiter-Glo (AID 824;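 active = viability at or below 27.92% in each of two runs, the all-compound median minus 4 SD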;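 also: 0% = 20 µM Hyamine control and 100% = vehicle cell control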). The settings on record: 60 h, at 10 µM, active compounds read low.
Experiment [6] in a line: RAM signaling pathway blockade in yeast – S. cerevisiae, Pdr1DBD-CYC8 efflux-inhibited sensitized strain, primary screen (AID 1298;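 active = RAM network inhibition above 8.4% in each of two replicates, 3 SD over the compound average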;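 also: 0% = DMSO untreated cells without growth and 100% = 10 µM 1-NA-PP1 full growth; higher means more yeast growth rescued from 5-FOA killing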). The settings on record: S. cerevisiae cbk1-as DSE1-URA3 strain, 5-FOA growth OD615, 2 d; at 50 µM; active compounds read high.
The nature of experiment [7]: inhibitors of the yeast RAM network, pilot screen, dse1pr::URA3 reporter, 5-FOA selection (AID 869;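 active = inhibition over a set limit, the all-compound mean plus 3 SD, in both replicate runs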;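 also: 0% = DMSO wells with no growth and 100% = 10 µM 1-NA-PP1 with full growth; RAM network block rescues cells from 5-FOA so hits raise OD615 growth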). The following applies: S. cerevisiae dse1pr::URA3 5-FOA growth, OD615, 2 d; at 10 µM; active compounds read high; strain carries analog-sensitive mutant Cbk1 kinase.

Unmarked numbers belong to inactive results. Records with an inconclusive call do not appear. Activity calls are given as the source filed them.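 The calls were made as follows, unless noted: active = viability increase at or above a cutoff of the median across tested compounds plus 3 SD (cut at about 8.5% in these data, passing the limit was not always enough); inconclusive = some gains above the cutoff, reason not given; inactive = the rest.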

By viability is commonly meant a read-out of living cells in per cent, often relative to untreated cells. As usually defined, the inhibition is how much of the control response was suppressed.

Turning to `O=C(CCc1nc2ccccc2[nH]1)Nc1ccc2c(c1)OCCO2`, the growth inhibition is -17.1% in experiment [1] and -18.4% in experiment [2]. Further, the viability increase in experiment [3] is -2.36%. For the same compound, the viability was 94.2% in experiment [4] and 94.8% in experiment [5]. For the same compound, in experiment [6], the RAM network inhibition is 0.89%.

For the compound `C=CCn1c(SCC(=O)c2cccs2)nc2sc(CC)cc2c1=O`, the growth inhibition in experiment [1] was -5.62%; in experiment [2], 5.1%. In experiment [3], the viability increase is -1.39%. The viability in experiment [4] was 76.8%; in experiment [5] it was 83.3%. The RAM network inhibition in experiment [6] was 7.45%.

As for `CCCOCCOC(=O)c1[nH]c2c(c1C)C(=O)CC(c1cc(OC)ccc1OC)C2` (centres undefined), the growth inhibition was -12.2% in experiment [1] and -4.79% in experiment [2]. The viability increase in experiment [3] is -4.21%. The viability in experiment [4] is 17.3% (active); in experiment [5], 20.6% (active). In addition, the RAM network inhibition in experiment [6] is 8.16%.

On to `OC(COCC1COc2ccccc2O1)CN1CCc2ccccc2C1` (centres undefined), for which the values for the growth inhibition in experiment [1] and in experiment [2] were -28.7% and -12.5%, respectively. Moreover, the viability increase in experiment [3] was -2.72%. In addition, the results for the viability in experiment [4] and in experiment [5] were 86.4% and 90.8%, respectively. Besides, the RAM network inhibition in experiment [6] was 1.37%.

As for `CCC(=O)N1c2ccccc2-c2nnc(SC)nc2OC1c1ccc(OC)c(OC)c1` (centres undefined), the growth inhibition is -7.65% in experiment [1] and -7.5% in experiment [2]. Moreover, the viability increase in experiment [3] is -2.71%. Further, the figures for the viability in experiment [4] and in experiment [5] were 102% and 94.1%, respectively. Also, in experiment [6], the RAM network inhibition is 1.85%.

As to `O=C(c1cccs1)N(C(=O)c1cccs1)c1ccccn1`, the growth inhibition is -5.4% in experiment [1] and -6.32% in experiment [2]. Besides, the viability increase in experiment [3] is -1.11%. The viability in experiment [4] is 96.8%; in experiment [5] it was 102%. In addition, the RAM network inhibition in experiment [6] was 4.17%.

For `CCCSc1nc2c(cnn2-c2ccccc2)c(=O)[nH]1`, the results for the growth inhibition in experiment [1] and in experiment [2] were -12.6% and -17.8%, respectively. The viability increase in experiment [3] is -0.89%. Besides, the viability in experiment [4] is 105%; in experiment [5] it was 95.7%. In experiment [6], the RAM network inhibition is -0.83%.

As for `Cc1ccc(NC(=O)CSc2nnc(Cn3c(=O)sc4ccccc43)n2C)cc1`, the growth inhibition in experiment [1] was -5.8%; in experiment [2] it was -12.1%. The viability increase in experiment [3] is -1.58%. The viability in experiment [4] is 93.6%; in experiment [5], 96.4%. Further, the RAM network inhibition in experiment [6] is 8.73%.

With `Cc1cc(Nc2ccc(C)c(Br)c2)n2nc(C)nc2n1`, the growth inhibition in experiment [1] was -12.9%; in experiment [2] it was 10.4%. The viability increase in experiment [3] was -5%. The viability was 92.1% in experiment [4] and 92.8% in experiment [5]. In addition, in experiment [6], the RAM network inhibition is 3.87%.

As for `COc1cc(C(=O)NCCc2cn3ccc(C)cc3n2)cc(OC)c1OC`, the growth inhibition in experiment [1] is -4.97%; in experiment [2] it was 4.06%. Besides, in experiment [3], the viability increase is -4.28%. The viability in experiment [4] is 96.5%; in experiment [5], 95.9%. Further, the RAM network inhibition in experiment [6] was 2.94%.

As to `COc1cccc(CNC(=O)c2cc3ccccn3n2)c1`, the results for the growth inhibition in experiment [1] and in experiment [2] were -1.27% and -6.35%, respectively. Moreover, the viability increase in experiment [3] was -2.27%. For the same compound, the results for the viability in experiment [4] and in experiment [5] were 106% and 96.8%, respectively. In addition, in experiment [7], the inhibition is 1.33%. In addition, the RAM network inhibition in experiment [6] is -0.11%.

Regarding `Cc1ccc(C2CC(=O)NC(SCCC(C)C)=C2C#N)cc1` (centres undefined), the growth inhibition in experiment [1] is -9.08%; in experiment [2] it was -2.19%. Besides, in experiment [3], the viability increase is -4.1%. The viability in experiment [4] was 96.8%; in experiment [5], 78.9%. In addition, in experiment [6], the RAM network inhibition is 9.74%.

`CCn1cc(C(=O)N2CCn3c(nc4ccccc43)C2)c(=O)c2ccc(C)nc21`: the figures for the growth inhibition in experiment [1] and in experiment [2] were -10.2% and -4.84%, respectively. In addition, the viability increase in experiment [3] is -2.81%. Besides, the viability was 104% in experiment [4] and 94.3% in experiment [5]. In addition, the inhibition in experiment [7] was 2.08%. The RAM network inhibition in experiment [6] is 0.07%.

For `Cc1ccc(-c2nc(CSCC(=O)N3CCN(C(=O)c4ccco4)CC3)c(C)o2)cc1`, the figures for the growth inhibition in experiment [1] and in experiment [2] were -4.69% and 14.9%, respectively. In addition, the viability increase in experiment [3] is -1.03%. Further, the viability in experiment [4] was 76.4%; in experiment [5], 76.5%. For the same compound, the RAM network inhibition in experiment [6] was 6.53%.

Turning to `Cc1cc2cc(CNC(=O)C3CCCC3)ccc2n1C`, the figures for the growth inhibition in experiment [1] and in experiment [2] were -3.94% and -10.2%, respectively. The viability increase in experiment [3] is 0.45%. The figures for the viability in experiment [4] and in experiment [5] were 103% and 91%, respectively. In addition, in experiment [6], the RAM network inhibition was 2.97%.

As for `COc1ccccc1S(=O)(=O)Cc1ccc(C(=O)NCc2cccnc2)o1`, the growth inhibition in experiment [1] was 0.915%; in experiment [2], -0.525%. The viability increase in experiment [3] is -1.11%. In addition, the viability was 97.8% in experiment [4] and 94.9% in experiment [5]. Besides, in experiment [6], the RAM network inhibition was 2.56%.

As for `CN(CP(=O)(O)C(O)c1ccccc1)S(C)(=O)=O` (centres undefined), the growth inhibition in experiment [1] is -4.82%; in experiment [2], -6.66%. The viability increase in experiment [3] was 0.16%. The viability in experiment [4] is 94.2%; in experiment [5], 93.4%. Besides, in experiment [7], the inhibition was 1.1%. Besides, in experiment [6], the RAM network inhibition is 1.86%.

Regarding `CCOc1ccc(-n2nnc3c(=O)n(CC(=O)c4ccccc4)cnc32)cc1`, the values for the growth inhibition in experiment [1] and in experiment [2] were -2.31% and 1.56%, respectively. Moreover, in experiment [3], the viability increase is 0.38%. Further, the viability in experiment [4] was 101%; in experiment [5], 97%. Also, in experiment [6], the RAM network inhibition was 3.09%.

As to `CC(C)OCCCNS(=O)(=O)c1ccc2c(c1)oc(=O)n2C`, the figures for the growth inhibition in experiment [1] and in experiment [2] were -13.3% and -6.73%, respectively. Further, the viability increase in experiment [3] is -1.3%. Moreover, the results for the viability in experiment [4] and in experiment [5] were 101% and 97%, respectively. The RAM network inhibition in experiment [6] was 0.04%.

For `CCCn1c(C(C)NC(C)=O)nc2ccccc21` (centres undefined), the growth inhibition in experiment [1] is -10.3%; in experiment [2], -16.9%. Moreover, the viability increase in experiment [3] is -1.47%. Also, the viability in experiment [4] was 99.2%; in experiment [5], 90.7%. Moreover, in experiment [7], the inhibition was 1.3%. The RAM network inhibition in experiment [6] is 1.25%.
